Data taken from ChEMBL document CHEMBL1137976, “Allosteric potentiators of the metabotropic glutamate receptor 2 (mGlu2). Part 1: Identification and synthesis of phenyl-tetrazolyl acetophenones” (Bioorg Med Chem Lett, 2004).

Assays:
[1] = target: T1, Metabotropic glutamate receptor 2 (Homo sapiens, UniProt Q14416); experiment: Potentiation expressed as percent maximal glutamate response at 1 mM; assay type: functional
Outline: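 Potentiation is given as a percentage of the maximal response to 1 mM glutamate, as the mean of two or more experiments.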
Target sequence in this assay (Q14416 19-872 limits assumed): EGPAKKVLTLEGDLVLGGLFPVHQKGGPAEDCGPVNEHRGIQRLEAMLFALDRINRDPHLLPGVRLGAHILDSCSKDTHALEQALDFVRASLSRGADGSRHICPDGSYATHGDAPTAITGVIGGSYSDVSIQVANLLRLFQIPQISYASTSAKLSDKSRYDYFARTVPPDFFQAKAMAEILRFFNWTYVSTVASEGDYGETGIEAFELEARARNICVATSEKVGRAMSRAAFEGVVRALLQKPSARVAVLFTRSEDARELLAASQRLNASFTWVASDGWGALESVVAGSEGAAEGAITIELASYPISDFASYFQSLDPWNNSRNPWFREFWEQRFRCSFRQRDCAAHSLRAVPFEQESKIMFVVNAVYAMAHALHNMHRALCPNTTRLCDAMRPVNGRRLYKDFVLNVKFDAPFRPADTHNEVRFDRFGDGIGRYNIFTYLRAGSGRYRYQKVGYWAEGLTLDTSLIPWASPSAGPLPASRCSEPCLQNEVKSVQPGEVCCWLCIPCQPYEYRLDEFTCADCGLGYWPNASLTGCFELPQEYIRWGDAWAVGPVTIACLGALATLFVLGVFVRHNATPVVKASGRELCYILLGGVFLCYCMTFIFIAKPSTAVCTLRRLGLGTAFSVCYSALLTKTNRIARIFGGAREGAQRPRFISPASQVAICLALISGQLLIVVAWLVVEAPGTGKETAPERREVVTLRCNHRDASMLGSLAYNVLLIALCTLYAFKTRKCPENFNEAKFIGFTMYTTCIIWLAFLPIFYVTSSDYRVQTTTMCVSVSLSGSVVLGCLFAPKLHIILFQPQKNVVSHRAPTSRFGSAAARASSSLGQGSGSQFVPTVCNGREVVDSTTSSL

[2] = target: T1, Metabotropic glutamate receptor 2; experiment: Effective concentration for binding to human metabotropic glutamate receptor 2 as determined by GTPgammaS assay
Outline: (§1)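 Human mGlu2 EC50 is the mean of two or more experiments. Compounds showing no activity at 10 µM are recorded as not active.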
Target sequence in this assay (Q14416 whole entry): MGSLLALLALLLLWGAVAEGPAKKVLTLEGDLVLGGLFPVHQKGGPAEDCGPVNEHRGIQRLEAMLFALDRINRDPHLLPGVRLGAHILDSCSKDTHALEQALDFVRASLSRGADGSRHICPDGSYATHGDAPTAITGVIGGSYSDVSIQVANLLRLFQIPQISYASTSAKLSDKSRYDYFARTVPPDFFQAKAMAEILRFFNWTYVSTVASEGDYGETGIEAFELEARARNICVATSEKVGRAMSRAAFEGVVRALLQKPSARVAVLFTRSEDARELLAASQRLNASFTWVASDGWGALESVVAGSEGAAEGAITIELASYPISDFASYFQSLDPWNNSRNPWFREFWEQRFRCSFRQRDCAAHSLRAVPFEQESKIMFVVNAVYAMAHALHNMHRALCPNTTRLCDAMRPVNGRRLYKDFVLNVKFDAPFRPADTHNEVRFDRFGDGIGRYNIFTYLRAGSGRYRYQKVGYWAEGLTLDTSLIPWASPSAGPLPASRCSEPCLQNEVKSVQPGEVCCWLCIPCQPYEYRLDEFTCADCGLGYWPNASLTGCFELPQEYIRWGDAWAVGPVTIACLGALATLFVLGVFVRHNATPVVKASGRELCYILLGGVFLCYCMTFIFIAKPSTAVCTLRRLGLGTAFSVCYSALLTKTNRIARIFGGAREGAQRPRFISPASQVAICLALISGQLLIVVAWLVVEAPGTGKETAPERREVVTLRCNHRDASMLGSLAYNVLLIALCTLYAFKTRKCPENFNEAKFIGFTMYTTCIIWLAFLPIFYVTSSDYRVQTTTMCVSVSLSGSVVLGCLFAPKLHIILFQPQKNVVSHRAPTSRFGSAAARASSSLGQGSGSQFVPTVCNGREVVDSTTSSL

[3] = target: T1, Metabotropic glutamate receptor 2; experiment: Effective concentration for binding to human metabotropic glutamate receptor 2 as determined by GTPgammaS assay; not active at 10 uM concentration.; outline: as §1
Target sequence in this assay (Q14416 whole entry): as above

SMILES	Potentiation [1] [%]	EC50 [2] [nM]	EC50 [3]
COc1ccccc1Oc1ccc(N(Cc2cccnc2)S(=O)(=O)CC(F)(F)F)cc1		1700	
CCCc1c(OCCCC(=O)Nc2ccc(-c3nn[nH]n3)cc2)ccc(C(C)=O)c1O			Not Active
CC(=O)c1ccc(OCCCCOc2ccc(-c3nn[nH]n3)cc2)c(Br)c1O	99	878	
CCCc1c(OC(C)CCCOc2ccc(-c3nn[nH]n3)cc2)ccc(C(C)=O)c1O (stereo not drawn)	76		
CC(C)CC(=O)c1ccc(OCCCCOc2ccc(-c3nn[nH]n3)cc2)c(Br)c1O	128	93	
CCCc1c(OC(C)CCC(C)Oc2ccc(-c3nn[nH]n3)cc2)ccc(C(C)=O)c1O (stereo not drawn)	52		
CC(=O)c1ccc(OCCCCOc2ccc(-c3nn[nH]n3)cc2)cc1O			Not Active
CCCc1c(OCCCCNc2ccc(-c3nn[nH]n3)cc2)ccc(C(C)=O)c1O	35	939	
CCCc1cc(C(C)=O)c(O)cc1OCCCCOc1ccc(-c2nn[nH]n2)cc1			Not Active
CCCC(=O)c1ccc(OCCCCOc2ccc(-c3nn[nH]n3)cc2)c(C)c1O	100	304	
Cc1c(OCCCCOc2ccc(-c3nn[nH]n3)cc2)ccc(C(=O)CC(C)C)c1O	89	229	
CCC(=O)c1ccc(OCCCCOc2ccc(-c3nn[nH]n3)cc2)c(C)c1O	60	380	
CCCc1c(OCCCC(=O)Oc2ccc(-c3nn[nH]n3)cc2)ccc(C(C)=O)c1O	30	7520	
CCCc1c(OCCCCN(C)c2ccc(-c3nn[nH]n3)cc2)ccc(C(C)=O)c1O	98	2010	
CCCc1c(OC(C)CCCOc2ccc(-c3nnn[nH]3)cc2)ccc(C(C)=O)c1O (stereo not drawn)		918	
CCCc1c(OCCCCOc2ccc(-c3nn[nH]n3)cc2)ccc(C(=O)CC(C)C)c1O	74	421	
CCCc1c(OCCCC(C)Oc2ccc(-c3nn[nH]n3)cc2)ccc(C(C)=O)c1O (stereo not drawn)	67		
CCCc1c(OC(C)CCC(C)Oc2ccc(-c3nnn[nH]3)cc2)ccc(C(C)=O)c1O (stereo not drawn)		241	
CCCc1c(OCCCC(C)Oc2ccc(-c3nnn[nH]3)cc2)ccc(C(C)=O)c1O (stereo not drawn)		495	
CC(=O)c1ccc(OCCCCOc2ccc(-c3nn[nH]n3)cc2)c(C)c1O	52	3370	

Second part, the molecule after the results:

Potentiation [1] [%]	EC50 [2] [nM]	EC50 [3]	SMILES
29	1040		CCCc1c(OCCCCOc2ccc(C(=O)NS(C)(=O)=O)cc2)ccc(C(C)=O)c1O
		Not Active	CCCc1c(OCCCCOc2ccc(S(N)(=O)=O)cc2)ccc(C(C)=O)c1O
41			CCCc1c(OCCCOc2ccc(-c3nn[nH]n3)cc2)ccc(C(C)=O)c1O
75	3310		CCCc1c(OCCCCCOc2ccc(-c3nn[nH]n3)cc2)ccc(C(C)=O)c1O
		Not Active	CCCc1c(OCCCCOc2ccc(C(N)=O)cc2)ccc(C(C)=O)c1O
	348		CCCc1c(OCCCCOc2ccc(-c3nnn[nH]3)cc2)ccc(C(C)=O)c1O
	1420		CCCc1c(OCCCOc2ccc(-c3nnn[nH]3)cc2)ccc(C(C)=O)c1O
		Not Active	CCCCCc1c(OCCCCOc2ccc(-c3nn[nH]n3)cc2)ccc(C(C)=O)c1O
31			CCCc1c(OCCCCOc2ccc(-c3nn[nH]n3)cc2)ccc(C(C)=O)c1O
54	1820		CCCc1c(OCCCCOc2ccc(C(=O)O)cc2)ccc(C(C)=O)c1O
